rCAG RNA binder – r(CAG) repeat RNA binding. TO-PRO-1 dye displacement fluorescence. inhibition, % at 3 µM. 370,000 tested, 1.3% active;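 active means inhibition above the plate cutoff, the mean of all test compounds on that plate plus 3 SD, cut at about 35% in these data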;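 further: 0% = DMSO alone and 100% = 100 µM mitoxantrone as full dye displacement; higher means more dye released from RNA so lower well fluorescence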
NadD block – blocks S. aureus nicotinate mononucleotide adenylyltransferase. purified NadD enzyme, colorimetric absorbance read-out. 360,000 tested, 0.78% active. inhibition, % at 20 µM. AID 602399; in the data active means inhibition above about 26%
ARFGAP1 inh – inhibits rat ARF GTPase activating protein 1; Arfgap1-stimulated ARF1 GTP hydrolysis, GDP FP detection; AID 651572; inhibition, % at 16.5 µM; 360,000 tested, 0.26% active;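 active means inhibition above a per-plate limit, mean inhibition of low control wells plus 3 SD, cut at about 25% in these data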;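 further: 0% = DMSO wells with enzyme and 100% = wells lacking Arfgap1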
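system = rat Arfgap1 catalytic domain, aa 1-136 | technique = FP, GDP Alexa 633 tracer displaced from anti-GDP antibody, 620/688 nm | compound = one concentration, 16.5 µM, DMSO 1.26% | medium = HEPES-based buffer, pH 7.5 | timing = compound-enzyme preincubation 20 min, reaction 120 min, detection 60 min, 25 °C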
ASAP1 inh – blocks human ASAP1-stimulated Arf1 GTP hydrolysis. Q9ULH1. GDP FP detection. inhibition, % at 16.5 µM. 360,000 tested, 0.19% active; in the data active means inhibition above about 25%;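 further: 0% = vehicle with enzyme and substrate and 100% = no enzyme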
Target sequence (Q9ULH1 325-724 limits assumed): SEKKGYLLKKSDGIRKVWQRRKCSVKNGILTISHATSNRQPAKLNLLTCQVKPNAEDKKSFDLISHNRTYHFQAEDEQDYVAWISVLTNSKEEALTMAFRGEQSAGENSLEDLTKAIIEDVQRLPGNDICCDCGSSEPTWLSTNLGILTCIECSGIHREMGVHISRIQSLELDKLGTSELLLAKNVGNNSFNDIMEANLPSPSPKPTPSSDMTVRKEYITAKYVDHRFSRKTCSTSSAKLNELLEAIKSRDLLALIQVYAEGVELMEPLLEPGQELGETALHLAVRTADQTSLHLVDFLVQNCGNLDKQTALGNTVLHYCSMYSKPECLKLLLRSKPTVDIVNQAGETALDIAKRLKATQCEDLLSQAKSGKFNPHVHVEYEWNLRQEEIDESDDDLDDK
ARFGAP1 confirm – rat ARFGAP1 inhibition, confirmed; shares compounds with ARFGAP1 inh; ARFGAP1-stimulated ARF1 GTP hydrolysis, GDP tracer FP; inhibition, % at 16.5 µM; 890 tested, 30% active; AID 651608;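 active means average inhibition over triplicates above the hit cutoff set in the earlier primary screen, cut at about 25% in these data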;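 further: 0% = Arfgap1 plus ARF1-GTP with DMSO and 100% = wells lacking Arfgap1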
* = called active by the depositor; · = no result given. Compounds with a hit are over-represented: about 2.2% of the library has one in this group of screens.

SMILES	rCAG RNA binder	NadD block	ARFGAP1 inh	ASAP1 inh	ARFGAP1 confirm
O=C(CCCN1C(=O)/C(=C/c2ccccc2)SC1=S)Nc1ccccc1O	10.8	-1.1	-3.1	0.6	·
Cc1cc(CN2CCN(CC(=O)Nc3cc(Cl)ccc3-n3cncn3)CC2)no1	-6.0	-9.2	-5.8	-12.7	·
CCOC(=O)[C@]12CCCCC/C=C\1N(Cc1ccc(OC)cc1)C(=O)[C@H]2CC(=O)NCCC(C)C	-1.3	·	·	·	·
O=C(O)CCCN1C(=O)/C(=C\c2ccco2)SC1=S	7.0	-3.9	-3.9	7.8	·
Cc1cc(OCC(=O)Nc2cccnc2)c2c(C)c(C)c(=O)oc2c1	0.9	-7.0	28.8*	20.3	29.8*
CCCS(=O)(=O)c1c(S(=O)(=O)CCC)c2c(N)cccn2c1C(=O)OC	23.9	2.9	-3.3	-16.5	·
O=C(CCN1C(=O)/C(=C/c2ccccc2Cl)SC1=S)Nc1ccccc1C(=O)O	29.5	8.5	0.0	-7.6	·
CN(C)S(=O)(=O)Nc1ccc2c(c1)Cc1ccccc1-2	0.6	-0.4	28.1*	-12.5	-5.8
CN(c1cccnc1)c1ccc(NC(=O)Cc2c[nH]c3ccccc23)cc1-c1ccc(F)c(F)c1	15.9	·	25.4*	3.4	6.3
CCN1CCN(c2ccc(S(=O)(=O)N3CCOCC3)cc2NC(=O)/C=C/c2ccc([N+](=O)[O-])cc2)CC1	3.7	19.5	37.1*	12.8	36.8*
COCc1cc(N2CCNC[C@H]2C)ccc1N1CCS(=O)(=O)CC1	3.6	·	14.3	-7.8	·
Cc1cccc(N=Nc2ccc(O)c3ncccc23)c1	8.4	22.4	0.1	-5.9	·
O=C(N/N=C/c1ccc2c(c1)OCO2)c1ccc(NC(=O)c2ccc(F)cc2)cc1	13.5	28.0	24.7*	16.4	14.6
CC(C)Oc1ccc(CCC(=O)N/N=C/c2ccc3c(c2)OCO3)cc1	-3.9	-7.9	31.6*	0.6	-1.3
O=C(Nc1ccc(Oc2cccc3ccccc23)cc1)c1ccco1	1.2	-8.0	27.9*	-7.4	11.8
Cc1ccc(C(=O)Nc2nnc(CC(=O)N/N=C/c3ccncc3)s2)cc1	13.7	15.0	-12.0	7.9	·
Cc1ccc(Nc2nc(CSc3nnnn3-c3ccccc3)cs2)cc1	2.1	8.0	29.1*	1.1	8.6
CC(=O)N1CCN(S(=O)(=O)c2ccc(C)cc2)C1C (centres undefined)	-5.1	2.3	29.9*	8.6	1.9
O=S(=O)(NCc1ccc(Cl)cc1)c1ccc(Br)cc1C1CC[C@@H](O)C1 (some centres undefined)	1.6	·	14.0	-11.9	·
COCCCn1c(C)cc(C(=O)CN2c3cccc4cccc(c34)S2(=O)=O)c1C	7.3	25.3	32.5*	24.5	36.2*
CN(CC(=O)NCC1CCCO1)S(=O)(=O)c1ccc(Br)cc1 (centres undefined)	-1.6	-5.9	5.3	-6.3	·
Cn1cc(-c2cccc3[nH]cc(-c4ccccc4)c23)c2ccccc21	10.5	·	·	·	·
O=C(Nc1ccc(F)cc1)OCc1cn(Cc2c(F)cccc2F)nn1	1.1	·	·	·	·
c1csc(-c2nc(N3CCOCC3)c3ccccc3n2)c1	-1.0	-6.5	-2.5	-6.2	·
CCCc1ccc(Oc2cn[nH]c2-c2ccc(O)c(C)c2O)cc1	16.1	-12.0	27.1*	14.0	31.4*
SMILES	rCAG RNA binder	NadD block	ARFGAP1 inh	ASAP1 inh	ARFGAP1 confirm
O=C(CSc1nnc(COc2ccc(Cl)cc2)n1Cc1ccco1)Nc1ccc2c(c1)OCO2	4.5	·	·	·	·
COc1ccc([N+](=O)[O-])cc1NC(=S)NC(C)=O	-0.4	0.5	-6.8	-4.2	·
O=C(COC(=O)c1ccccc1F)Nc1ccc(S(=O)(=O)N2CCOCC2)cc1	9.1	-0.1	26.8*	13.8	6.3
O=C(COC(=O)c1ccc(O)cc1)Nc1cc(S(=O)(=O)N2CCCCCC2)ccc1Cl	10.9	-13.1	26.4*	-3.4	0.6
CCOC(=O)CC[C@@]1(C(=O)OCC)C[C@@H](CC(=O)N2CCN(C(=O)c3ccco3)CC2)C(=O)N2CCCC=C21	2.7	·	·	·	·
O=C(NNc1nc2c(F)cccc2s1)C1=COCCO1	9.4	3.2	1.8	-4.2	·
COc1ccc(CNC(=O)CCS(=O)(=O)c2ccc3c(c2)NC(=O)CS3)cc1	10.4	-17.1	25.1*	1.1	-3.2
CCNC(=S)NNC(=O)CSc1nnc(-c2ccccc2)n1-c1ccc(Cl)cc1	11.9	·	·	·	·

Bioassay records (PubChem BioAssay)
